Bioassay records: PubChem, several laboratories
Sampled rows, rich in hits. Any-hit rate of the full collection: about 5.1%.
APP 5'UTR act = APP 5'UTR luciferase reporter activation; SH-SY5Y APP 5'UTR luciferase reporter, luminescence; zero percent = DMSO vehicle wells; activation, % at 2 µM; 1% of 190,000 active;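 active = activation above a set limit, based on mean plus 3 SD of controls, cut at about 140% in these data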
NF-kB expr up = NF-kB expression increase, human neuronal cells. NF-kB reporter expression; hits give high values. fold change at 12.5 µM. 1.6% of 190,000 active. AID 1239; in the data active = fold change above about 3.3
STAT1 inh = reduces IFN-gamma driven STAT1 reporter signal; inhibition, % at 5.5 µM; AID 920; NIH 3T3 STAT1-luciferase reporter, luminescence; 0.35% of 200,000 active;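 active = inhibition above a set limit, the mean inhibition across all tested compounds plus 3 SD, cut at about 34% in these data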
STAT3 activator = increases IL-6 driven STAT3 reporter signal | U3A cells, IL-6 STAT3-luciferase reporter, luminescence; 100% = signal with IL-6 EC80 alone | activation (% of control), % at 5.6 µM | 0.91% of 190,000 active | AID 871;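 active = activation above the screen-wide mean of compound activation plus 3 SD, cut at about 130% in these data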
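Material: STAT3-luciferase reporter U3A cells; Probe or stimulus: IL-6 (33 ng/mL); Incubation: compound pre-incubation 1 h before IL-6, then 6 h stimulation at 37 °C; Technique: luminescence from STAT3-driven luciferase reporter; Evaluation: % activation versus median of IL-6-stimulated wells; Controls: IL-6-only high control.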
STAT1 act = activators of IFN-gamma induced STAT1 signaling. 2.6% of 200,000 active. NIH 3T3 STAT1-luciferase reporter, luminescence; 100% = IFN-gamma alone, no compound. activation (% of control), % at 5.5 µM;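 active = activation above the screen-wide mean activation plus 3 SD, cut at about 130% in these data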
STAT3 blocker = inhibitors of IL-6 induced STAT3 signaling; U3A cells, IL-6 STAT3-luciferase reporter, luminescence; host cell line lacks STAT1; inhibition, % at 5.5 µM; 0.89% of 190,000 active;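 active = inhibition above the mean inhibition across all screened compounds plus 3 SD, cut at about 44% in these data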
Each line names hits and unclear results; the compound was inactive in the other large screens.

CCCNC(=O)c1noc2c1CCc1ccccc1-2	none
COc1cc(/C=N/N(C)c2ccccc2)ccc1O	APP 5'UTR act 179, NF-kB expr up 10, STAT1 act 140
O=C(COC(=O)c1ccc(Br)o1)Nc1ccc(S(=O)(=O)N2CCCC2)cc1	none
CCNc1nc(NC(C)C)nc(Oc2ccc(=O)n(C)n2)n1	none
COc1ccccc1-c1nnc(SCc2nc3ccccc3s2)n1C	none
CCCOc1ccc(N2CC(C(=O)NC(C)C)CC2=O)cc1 (stereo unspecified)	none
Cc1ccc2c(c1)c(-c1ccccc1)nc1nnnn12	none
Cc1ccc2c(c1)N(C(C)C(=O)NCc1cccs1)C(=O)CO2 (stereo unspecified)	none
COc1ccc(CNC(=O)COC(=O)CC2CCCC2)cc1	none
CN(C)c1oc(-c2ccc(Cl)cc2)nc1S(=O)(=O)c1ccccc1	STAT1 act 130.8
O=C(CCSc1ccc(Cl)cc1)NC1CCCCC1	none
CCc1nnc(NC(=O)CSc2nc3c(cc2C#N)CCCC3)s1	APP 5'UTR act 198.8
Clc1ccc(-n2ncc3c(NCc4ccco4)ncnc32)cc1	STAT1 act 150
CC(C)CC1N=C2c3ccccc3N=C(SCc3cc(=O)n4ccccc4n3)N2C1=O (stereo unspecified)	none (no result: NF-kB expr up)
COc1ccc(OCc2nc3ccccc3[nH]2)cc1	NF-kB expr up 3.95 (no result: APP 5'UTR act)
CCOC(=O)c1oc2ccc(/C=N/O)c(Cl)c2c1C	STAT1 act 132
CO/N=C\c1cc(C(=O)c2ccc(Cl)cc2Cl)cn1C	none
COc1ccc2oc(=O)c(C(=O)Nc3cccc(C)c3)cc2c1	STAT1 act 138
Cc1ccc(-n2nc(C)c3c2OC(N)=C(C#N)C3c2ccco2)cc1 (stereo unspecified)	STAT3 activator 139.9
COc1cc(OC)cc(C(=O)NNC(=O)NC2CCCCC2)c1	none (no result: APP 5'UTR act)
Cc1cc(/C=N/NC(=O)c2cccs2)c(C)n1-c1cnccn1	STAT1 act 146.6
Cc1cc(SCC(=O)OC/C(O)=C(\C#N)c2nc3ccccc3[nH]2)c(C)cc1Br	none
CCN(CC)c1ccc(NC(=O)c2ccc(Br)o2)cc1	APP 5'UTR act 178, NF-kB expr up 7, STAT1 act 133
CN1C(=O)SC(Nc2ccccc2)C1=O (stereo unspecified)	none
CCCCC(=O)N(Cc1nc2sc(C)c(C)c2c(=O)[nH]1)C1CCCC1	none
Nc1nccc(-c2ccc(-n3cnc4ccccc43)cc2)n1	STAT3 activator 133
C(=C\c1nc(-c2cccnc2)no1)/c1ccccc1	STAT1 act 144.8
Cc1cc(/C=N\NC(=O)CC(=O)NC2CCCCC2)c(C)n1-c1ccc(Cl)c(Cl)c1	none
CCc1ccccc1OCC(=O)Nc1nc(-c2cccnc2)cs1	none
O=C(c1cc2cc(Br)ccc2o1)N1CCCCC1	STAT1 act 134
CN(/C=C1/C(=O)CNC1=O)CCO	none
CC(C)(C)OC(=O)N/N=C/c1ccc(Br)cc1	NF-kB expr up 4.47, STAT1 act 148.9
Cc1cccc(-c2noc(CSc3ccccc3)n2)c1	STAT1 act 145.0
CC1CCN(C(=S)c2ccc(N(C)C)cc2)CC1	none
Cc1ccsc1/C=N/NC(=O)c1cccs1	STAT1 act 133.8
c1ccc(CCc2nc3ccccc3[nH]2)cc1	none
Cc1ccc(N=Cc2cc(Br)cc(Cl)c2O)cc1	none
Cn1c(SCc2ccccc2F)nnc1-c1cnccn1	STAT1 act 136.7
CCOc1cc(C(=S)N2CCCCC2)ccc1OCC(=O)NCc1ccccc1	none (no result: APP 5'UTR act)
CC(=O)Nc1ccc(C(=O)OCCC(C)C)cc1	STAT1 act 129.3
O=C(Nc1ccc([N+](=O)[O-])cc1)C(Cc1ccccc1)N1C(=O)c2cccc3cccc(c23)C1=O (stereo unspecified)	STAT3 activator 135
COc1cc(NC(=O)/C=C/c2ccccc2[N+](=O)[O-])cc(OC)c1	none
Cc1[nH]n(-c2cccc(Cl)c2)c(=O)c1C=NCC(C)C	STAT1 act 144.3
O=C(Nc1ccccn1)c1ccc([N+](=O)[O-])o1	NF-kB expr up 4.31
Cc1cccc(NC(=O)CCc2ccc(S(=O)(=O)NC3CCCCC3)cc2)c1	none
CN(C)S(=O)(=O)c1cccc(NC(=S)N(CCC#N)Cc2cccnc2)c1	none
COc1ccc(Nc2ccc([N+](=O)[O-])cc2[N+](=O)[O-])cc1	none
Nc1ccc(/C=C/C(=O)c2cccs2)cc1	APP 5'UTR act 143, NF-kB expr up 5.9
Cc1cc(/C=C(\C#N)C(=O)Nc2ccccc2)c(C)n1-c1cccnc1	STAT1 act 132.9
CCN1C(=O)C(CC(=O)Nc2ccc(F)cc2)N(CCCN2CCN(c3ccc(F)cc3)CC2)C1=S (stereo unspecified)	none
NC(=O)c1cccnc1Nc1cccc([N+](=O)[O-])c1	STAT1 act 134
O=C1CCC/C1=C/Nc1ccc2c(c1)OCO2	none
COc1ccc(NC(=O)/C=C/c2ccccc2)c([N+](=O)[O-])c1	STAT1 act 147
Clc1ccc(-c2cc(CSc3cccc(Cl)c3)on2)cc1	none (no result: APP 5'UTR act)
CCc1ccc(Oc2cc(Cl)nc(N)n2)cc1	none
COc1ccc(N(C)S(=O)(=O)c2cccc(C(=O)OCC(=O)Nc3sc4c(c3C#N)CCCCC4)c2)cc1	none
COCCCNC(=O)c1ccccc1Sc1ccc(NC(C)=O)nc1	none
CC(=O)NC(CSC(CC(=O)c1ccco1)c1ccc(C)cc1)C(=O)O (stereo unspecified)	none
CCc1nnc(NC(=O)c2oc3cc(C)c(C)cc3c2C)s1	none
COc1cc(/C=C/C(=O)O)cc(S(=O)(=O)NC2CC2)c1OC	none
CCOc1ccc(NC(=O)/C=C/c2ccccc2)c([N+](=O)[O-])c1	STAT1 act 131
CCN(CC)c1ccc(/C=N\NC(N)=O)cc1	none
Clc1ccc(/C=C/c2nc3ccccc3[nH]2)c(Cl)c1	APP 5'UTR act 221.0, STAT1 inh 68.2, STAT3 blocker 86.9
N#Cc1c(SCc2nc3ccccc3[nH]2)nc2c(c1C(F)(F)F)CCC2	STAT3 activator 174.4 (no result: NF-kB expr up)
Cc1cc(S(=O)(=O)N2CCOCC2)ccc1F	NF-kB expr up 4.4
Fc1ccccc1C1c2[nH]c3ccccc3c2CCN1Cc1cccn1-c1ncccn1 (stereo unspecified)	none
Cc1ccc(-c2noc(-c3ccccc3F)n2)cc1	APP 5'UTR act 173.8, NF-kB expr up 5.98, STAT1 act 132.1
CC(C)CC(NC(N)=O)C(=O)OCC(=O)N(Cc1ccccc1)Cc1ccccc1 (stereo unspecified)	none
O=C(NC(=S)Nc1ccc(N2CCCCC2)cc1)c1ccco1	STAT1 act 131.8
O=C(N/N=C/C=C/c1ccco1)c1cccnc1	none
CCN(CC)S(=O)(=O)c1ccc(OC(C)C)c(NC(=O)c2c3c(nc4ccccc24)CCN(Cc2ccccc2)C3)c1	none
O=C/C(=C\Nc1ccccn1)c1nc2cc(Cl)ccc2o1	STAT3 activator 134.5
CNC(=S)N1N=C(c2ccc(C)cc2)CC1c1ccc(Br)cc1 (stereo unspecified)	NF-kB expr up 3.43
